In ChEMBL document CHEMBL4196177, “Synthesis, Evaluation, and Structure-Activity Relationship Study of Lanosterol Derivatives To Reverse Mutant-Crystallin-Induced Protein Aggregation” (J Med Chem, 2018):
Activity calls are given as the source filed them. The calls are words filed in the database; no cut-off is given here.

Columns and labels:
Assay type in all cases: cell-based
[1] = test system: T1, Alpha-crystallin B chain (Homo sapiens), P02511 [R120G]; test: Inhibition of alpha-crystallin B R120G mutant (unknown origin)-induced intracellular protein aggregation expressed in human HLE-B3 cells at 4 uM incubated for 6 to 8 hrs by fluorescence microscopy relative to untreated control
T1 sequence (whole entry): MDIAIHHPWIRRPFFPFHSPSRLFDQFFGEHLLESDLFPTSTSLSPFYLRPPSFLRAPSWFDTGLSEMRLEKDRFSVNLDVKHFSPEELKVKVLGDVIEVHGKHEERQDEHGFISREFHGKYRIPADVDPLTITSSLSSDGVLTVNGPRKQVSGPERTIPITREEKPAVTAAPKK
How it was run: (§1)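 Cells were transfected with mutant crystallin constructs using Lipofectamine 2000 and cultured for 16 h until the overexpressed mutants formed aggregates. Compounds were then added to the culture medium and incubated for 6~8 h. Aggregate dissolution was scored by fluorescence microscopy. For αB R120G, % inhibition at 0.4 and 4 µM was calculated against DMSO-treated cells; values are mean ± error.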

[2] = test system: T2, Gamma-crystallin C (Homo sapiens), P07315 [G129C]; test: Inhibition of gamma-crystallin C G129C mutant (unknown origin)-induced intracellular protein aggregation expressed in human HeLa cells at 0.4 uM incubated for 6 to 8 hrs by fluorescence microscopy relative to untreated control
T2 sequence (whole entry): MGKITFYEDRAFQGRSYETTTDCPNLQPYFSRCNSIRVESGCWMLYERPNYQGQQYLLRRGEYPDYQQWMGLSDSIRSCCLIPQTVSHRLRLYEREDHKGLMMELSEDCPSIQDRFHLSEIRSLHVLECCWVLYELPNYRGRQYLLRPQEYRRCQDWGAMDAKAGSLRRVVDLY

[3] = test system: T3, Beta-crystallin B2 (Homo sapiens), P43320 [V187E]; test: Inhibition of beta-crystallin B2 V187E mutant (unknown origin)-induced intracellular protein aggregation expressed in human HLE-B3 cells at 0.4 uM incubated for 6 to 8 hrs by fluorescence microscopy relative to untreated control
T3 sequence (whole entry): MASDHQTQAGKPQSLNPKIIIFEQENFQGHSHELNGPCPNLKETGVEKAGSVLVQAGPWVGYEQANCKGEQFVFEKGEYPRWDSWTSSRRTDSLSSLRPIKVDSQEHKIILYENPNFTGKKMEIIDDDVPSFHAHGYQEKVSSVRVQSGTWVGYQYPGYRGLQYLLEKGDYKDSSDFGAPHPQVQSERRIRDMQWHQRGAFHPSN

[4] = test system: T2, Gamma-crystallin C (Homo sapiens), P07315 [G129C]; test: Inhibition of gamma-crystallin C G129C mutant (unknown origin)-induced intracellular protein aggregation expressed in human HLE-B3 cells at 4 uM incubated for 6 to 8 hrs by fluorescence microscopy relative to untreated control
[5] = test system: T2, Gamma-crystallin C (Homo sapiens), P07315 [G129C]; test: Inhibition of gamma-crystallin C G129C mutant (unknown origin)-induced intracellular protein aggregation expressed in human HLE-B3 cells at 0.4 uM incubated for 6 to 8 hrs by fluorescence microscopy relative to untreated control
[6] = test system: T4, Alpha-crystallin A chain (Homo sapiens), P02489 [Y118D]; test: Inhibition of alpha-crystallin A Y118D mutant (unknown origin)-induced intracellular protein aggregation expressed in human HLE-B3 cells at 0.4 uM incubated for 6 to 8 hrs by fluorescence microscopy relative to untreated control
T4 sequence (whole entry): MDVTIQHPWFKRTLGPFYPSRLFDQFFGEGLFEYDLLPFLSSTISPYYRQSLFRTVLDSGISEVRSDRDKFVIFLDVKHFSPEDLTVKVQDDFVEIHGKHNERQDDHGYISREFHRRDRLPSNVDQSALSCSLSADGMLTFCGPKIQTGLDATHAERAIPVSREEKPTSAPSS

[7] = test system: T5, Gamma-crystallin D (Homo sapiens), P07320 [W43R]; test: Inhibition of gamma-crystallin D W43R mutant (unknown origin)-induced intracellular protein aggregation expressed in human HLE-B3 cells at 4 uM incubated for 6 to 8 hrs by fluorescence microscopy relative to untreated control
T5 sequence (whole entry): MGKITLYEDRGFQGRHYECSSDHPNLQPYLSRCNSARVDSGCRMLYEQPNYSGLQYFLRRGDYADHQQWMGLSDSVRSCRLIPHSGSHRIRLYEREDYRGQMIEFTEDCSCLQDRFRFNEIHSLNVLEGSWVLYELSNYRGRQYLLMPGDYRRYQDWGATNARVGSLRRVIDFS

[8] = test system: T3, Beta-crystallin B2 (Homo sapiens), P43320 [V187E]; test: Inhibition of beta-crystallin B2 V187E mutant (unknown origin)-induced intracellular protein aggregation expressed in human HeLa cells at 0.4 uM incubated for 6 to 8 hrs by fluorescence microscopy relative to untreated control
[9] = test system: T3, Beta-crystallin B2 (Homo sapiens), P43320 [V187E]; test: Inhibition of beta-crystallin B2 V187E mutant (unknown origin)-induced intracellular protein aggregation expressed in human HLE-B3 cells at 4 uM incubated for 6 to 8 hrs by fluorescence microscopy relative to untreated control
[10] = test system: T4, Alpha-crystallin A chain (Homo sapiens), P02489 [Y118D]; test: Inhibition of alpha-crystallin A Y118D mutant (unknown origin)-induced intracellular protein aggregation expressed in human HeLa cells at 0.4 uM incubated for 6 to 8 hrs by fluorescence microscopy relative to untreated control
[11] = test system: T1, Alpha-crystallin B chain (Homo sapiens), P02511 [R120G]; test: Inhibition of alpha-crystallin B R120G mutant (unknown origin)-induced intracellular protein aggregation expressed in human HLE-B3 cells at 0.4 uM incubated for 6 to 8 hrs by fluorescence microscopy relative to untreated control; how it was run: as §1
[12] = test system: T3, Beta-crystallin B2 (Homo sapiens), P43320 [V187E]; test: Inhibition of beta-crystallin B2 V187E mutant (unknown origin)-induced intracellular protein aggregation expressed in human HeLa cells at 4 uM incubated for 6 to 8 hrs by fluorescence microscopy relative to untreated control
[13] = test system: T2, Gamma-crystallin C (Homo sapiens), P07315 [G129C]; test: Inhibition of gamma-crystallin C G129C mutant (unknown origin)-induced intracellular protein aggregation expressed in human HeLa cells at 4 uM incubated for 6 to 8 hrs by fluorescence microscopy relative to untreated control
[14] = test system: T5, Gamma-crystallin D (Homo sapiens), P07320 [W43R]; test: Inhibition of gamma-crystallin D W43R mutant (unknown origin)-induced intracellular protein aggregation expressed in human HeLa cells at 0.4 uM incubated for 6 to 8 hrs by fluorescence microscopy relative to untreated control
[15] = test system: T5, Gamma-crystallin D (Homo sapiens), P07320 [W43R]; test: Inhibition of gamma-crystallin D W43R mutant (unknown origin)-induced intracellular protein aggregation expressed in human HLE-B3 cells at […] incubated for 6 to 8 hrs by fluorescence microscopy relative to untreated control
[16] = test system: T1, Alpha-crystallin B chain (Homo sapiens), P02511 [R120G]; test: Inhibition of alpha-crystallin B R120G mutant (unknown origin)-induced intracellular protein aggregation expressed in human HeLa cells at 0.4 uM incubated for 6 to 8 hrs by fluorescence microscopy relative to untreated control; how it was run: as §1
[17] = test system: T4, Alpha-crystallin A chain (Homo sapiens), P02489 [Y118D]; test: Inhibition of alpha-crystallin A Y118D mutant (unknown origin)-induced intracellular protein aggregation expressed in human HLE-B3 cells at 4 uM incubated for 6 to 8 hrs by fluorescence microscopy relative to untreated control
[18] = test system: T5, Gamma-crystallin D (Homo sapiens), P07320 [W43R]; test: Inhibition of gamma-crystallin D W43R mutant (unknown origin)-induced intracellular protein aggregation expressed in human HeLa cells at 4 uM incubated for 6 to 8 hrs by fluorescence microscopy relative to untreated control
[19] = test system: T1, Alpha-crystallin B chain (Homo sapiens), P02511 [R120G]; test: Inhibition of alpha-crystallin B R120G mutant (unknown origin)-induced intracellular protein aggregation expressed in human HeLa cells at 4 uM incubated for 6 to 8 hrs by fluorescence microscopy relative to untreated control; how it was run: as §1
[20] = test system: T4, Alpha-crystallin A chain (Homo sapiens), P02489 [Y118D]; test: Inhibition of alpha-crystallin A Y118D mutant (unknown origin)-induced intracellular protein aggregation expressed in human HeLa cells at 4 uM incubated for 6 to 8 hrs by fluorescence microscopy relative to untreated control

Structure (SMILES) | inhibition [1] | inhibition [2] | inhibition [3] | inhibition [4] | inhibition [5] | inhibition [6] | inhibition [7] | inhibition [8] | inhibition [9] | inhibition [10] | inhibition [11] | inhibition [12] | inhibition [13] | inhibition [14] | inhibition [15] | inhibition [16] | inhibition [17] | inhibition [18] | inhibition [19] | inhibition [20]
C[C@H](CCCC(C)(C)O)[C@H]1CC[C@@]2(C)C3=C(CC[C@]12C)[C@@]1(C)C[C@@H](F)[C@H](O)C(C)(C)[C@@H]1CC3 | Active | Active | Active | Active | Active | Active | Active | Active | Active | Active | Active | Active | Active | Active | Active | Active | Active | Active | Active | Active
C[C@H](CCCC(C)(C)O)[C@H]1CC[C@@]2(C)C3=C(CC[C@]12C)[C@@]1(C)CCC(=O)C(C)(C)[C@@H]1CC3 | Active | Active | Active | Active | Active | Active | Active | Active | Active | Active | Active | Active | Active | Active | Active | Active | Active | Active | Active | Active
C[C@H](CCCC(C)(C)O)[C@H]1CC[C@@]2(C)C3=C(CC[C@]12C)[C@@]1(C)CC[C@H](O)C(C)(C)[C@@H]1CC3 | Active | Active | Active | Active | Active | Active | Active | Active | Active | Active | Active | Active | Active | Active | Active | Active | Active | Active | Active | Active
C[C@H](CCCC(C)(C)O)[C@H]1CC[C@@]2(C)C3=CC[C@H]4C(C)(C)[C@@H](O)CC[C@]4(C)C3=CC[C@]12C | Active | Active | Active | Active | Active | Active | Active | Active | Active | Active | Active | Active | Active | Active | Active | Active | Active | Active | Active | Active

Further lines, results first:

inhibition [1] | inhibition [2] | inhibition [3] | inhibition [4] | inhibition [5] | inhibition [6] | inhibition [7] | inhibition [8] | inhibition [9] | inhibition [10] | inhibition [11] | inhibition [12] | inhibition [13] | inhibition [14] | inhibition [15] | inhibition [16] | inhibition [17] | inhibition [18] | inhibition [19] | inhibition [20] | Structure (SMILES)
Active | Active | Active | Active | Active | Active | Active | Active | Active | Active | Active | Active | Active | Active | Active | Active | Active | Active | Active | Active | C[C@H](CCCC(C)(C)O)[C@H]1CC[C@@]2(C)C3=C(CC[C@]12C)[C@@]1(C)C[C@@H](F)[C@@H](O)C(C)(C)[C@@H]1CC3
inactive | inactive | inactive | inactive | inactive | inactive | inactive | inactive | inactive | inactive | inactive | inactive | inactive | inactive | inactive | inactive | inactive | inactive | inactive | inactive | C[C@H](CCCC(C)(C)O)[C@H]1CC[C@@]2(C)[C@@]34CC[C@H]5C(C)(C)/C(=N/O)CC[C@]5(C)[C@]3(CC[C@]12C)O4
